From ChEMBL document CHEMBL3102810, “Alkylamino derivatives of pyrazinamide: synthesis and antimycobacterial evaluation” (Bioorg Med Chem Lett, 2014)
Values after ≈ are worked out from the molar mass of the structure shown. Active and inactive are the calls of the source. No cut-off for these calls is given here.

Assays:
Mycobacterium avium [1] = assay: Antimycobacterial activity against pyrazinamide-resistant Mycobacterium avium CNCTC My 80/72 after 5 days by microplate alamar blue assay; assay type: functional; conditions: CNCTC My 80/72, 120 h
Method in brief: (§1)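 Microplate alamar blue assay run at pH 5.6, using conditions optimized for pyrazinamide. Strains came from the Czech National Collection of Type Cultures. MIC was read in µg/mL and converted to µM using molecular weight.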

Trichosporon asahii = assay: Antifungal activity against Trichosporon asahii 1188 after 72 to 120 hrs by microdilution broth method; assay type: functional, organism-based
Escherichia coli = assay: Antibacterial activity against Escherichia coli CCM 4517 after 24 to 48 hrs by microdilution broth method; assay type: functional, organism-based
Method in brief: (§2)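 Antibacterial screen with compound concentrations up to a highest level of 500 µM. Results expressed as MIC in µM.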

[2] = system: Staphylococcus epidermidis; assay: Antibacterial activity against methicillin-resistant Staphylococcus epidermidis H 5996/08 after 24 to 48 hrs by microdilution broth method; assay type: functional, organism-based
[3] = system: Mycobacterium tuberculosis; assay: Antimycobacterial activity against Mycobacterium tuberculosis H37Rv CNCTC My 331/88 after 5 days by microplate alamar blue assay; assay type: functional; conditions: H37Rv CNCTC My 331/88, 120 h; method in brief: as §1
Aspergillus fumigatus = assay: Antifungal activity against Aspergillus fumigatus 231 after 72 to 120 hrs by microdilution broth method; assay type: functional, organism-based
[4] = Lipophilicity, log K of the compound by HPLC analysis; assay type: physicochemical
Mycobacterium kansasii = assay: Antimycobacterial activity against pyrazinamide-resistant Mycobacterium kansasii CNCTC My 235/80 after 5 days by microplate alamar blue assay; assay type: functional; conditions: CNCTC My 235/80, 120 h; method in brief: as §1
Pichia kudriavzevii = assay: Antifungal activity against Candida krusei E28 after 72 to 120 hrs by microdilution broth method; assay type: functional, organism-based
[5] = system: Trichophyton mentagrophytes; assay: Antifungal activity against Trichophyton mentagrophytes 445 after 72 to 120 hrs by microdilution broth method; assay type: functional, organism-based
Mycobacterium avium [6] = assay: Antimycobacterial activity against pyrazinamide-resistant Mycobacterium avium CNCTC My 152/73 after 5 days by microplate alamar blue assay; assay type: functional; conditions: CNCTC My 152/73, 120 h; method in brief: as §1
Lichtheimia corymbifera = assay: Antifungal activity against Absidia corymbifera 272 after 72 to 120 hrs by microdilution broth method; assay type: functional, organism-based
Candida tropicalis = assay: Antifungal activity against Candida tropicalis 156 after 72 to 120 hrs by microdilution broth method; assay type: functional, organism-based
Nakaseomyces glabratus = assay: Antifungal activity against Candida glabrata 20/I after 72 to 120 hrs by microdilution broth method; assay type: functional, organism-based
Enterococcus sp. = assay: Antibacterial activity against Enterococcus sp. J 14365/08 after 24 to 48 hrs by microdilution broth method; assay type: functional, organism-based; method in brief: as §2
Klebsiella pneumoniae [7] = assay: Antibacterial activity against ESBL positive Klebsiella pneumoniae J 14368/08 after 24 to 48 hrs by microdilution broth method; assay type: functional, organism-based; method in brief: as §2
Klebsiella pneumoniae [8] = assay: Antibacterial activity against Klebsiella pneumoniae D 11750/08 after 24 to 48 hrs by microdilution broth method; assay type: functional, organism-based; method in brief: as §2
Staphylococcus aureus = assay: Antibacterial activity against Staphylococcus aureus CCM 4516/08 after 24 to 48 hrs by microdilution broth method; assay type: functional, organism-based; method in brief: as §2
[9] = system: Staphylococcus epidermidis; assay: Antibacterial activity against Staphylococcus epidermidis H 6966/08 after 24 hrs by microdilution broth method; assay type: functional; conditions: H 6966/08, 24 h; method in brief: as §2
[10] = system: Trichophyton mentagrophytes; assay: Antifungal activity against Trichophyton mentagrophytes after 72 to 120 hrs by microdilution broth method; assay type: functional, organism-based
Candida albicans = assay: Antifungal activity against Candida albicans ATCC 44859 after 72 to 120 hrs by microdilution broth method; assay type: functional, organism-based
Pseudomonas aeruginosa = assay: Antibacterial activity against Pseudomonas aeruginosa CCM 1961 after 24 to 48 hrs by microdilution broth method; assay type: functional, organism-based; method in brief: as §2
[11] = system: Staphylococcus epidermidis; assay: Antibacterial activity against Staphylococcus epidermidis H 6966/08 after 48 hrs by microdilution broth method; assay type: functional; conditions: for MIC95: H 6966/08, 48 h; method in brief: as §2
[12] = Selectivity index, ratio of IC50 for human HepG2 cells to MIC for Mycobacterium tuberculosis H37Rv CNCTC My 331/88; assay type: toxicity, cell-based; conditions: read-out: Selectivity Index
Method in brief: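 HepG2 human liver cell viability was measured by a colorimetric tetrazolium-reduction assay, and IC50 was derived from the toxicity curves. MIC against M. tuberculosis H37Rv came from the alamar blue microplate assay at pH 5.6. SI = IC50/MIC, both in molar units.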

HepG2 = assay: Cytotoxicity against human HepG2 cells after 24 hrs; assay type: cell-based; conditions: HepG2, 24 h
Method in brief: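 HepG2 human liver cells; loss of viability measured by a colorimetric tetrazolium-reduction assay. IC50 derived from the toxicity curves. Where limited solubility in the culture medium capped the tested concentration, only an estimate of the toxic concentration was given.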

[13] = system: Staphylococcus epidermidis; assay: Antibacterial activity against Staphylococcus epidermidis H 6966/08 up to 500 uM after 24 to 48 hrs by microdilution broth method; assay type: functional, organism-based; method in brief: as §2

SMILES | MIC (Mycobacterium avium [1]) | Activity (Trichosporon asahii) | Activity (Escherichia coli) | Activity [2] | MIC [3] | Activity (Aspergillus fumigatus) | log K [4] | MIC (Mycobacterium kansasii) | Activity (Pichia kudriavzevii) | Activity [5] | MIC (Mycobacterium avium [6]) | Activity (Lichtheimia corymbifera) | Activity (Candida tropicalis) | Activity (Nakaseomyces glabratus) | Activity (Enterococcus sp.) | Activity (Klebsiella pneumoniae [7]) | Activity (Klebsiella pneumoniae [8]) | Activity (Staphylococcus aureus) | MIC95 [9] [µM] | Activity [10] | other results
CCCCCCNc1cncc(C(N)=O)n1 | > 100 µg/mL | inactive | inactive | inactive | 100 µg/mL | inactive | 0.2051 | > 100 µg/mL | inactive | inactive | > 100 µg/mL | inactive | inactive | inactive | inactive | inactive | inactive | inactive | 62.5 (≈ 13.9 µg/mL) | inactive | Activity (Candida albicans): inactive; Activity (Pseudomonas aeruginosa): inactive; MIC95 [11]: 125 µM (≈ 27.8 µg/mL)
O=C(O)c1cn(C2CC2)c2cc(N3CCNCC3)c(F)cc2c1=O [CIPROFLOXACIN] | – | – | – | – | – | – | – | – | – | – | – | – | – | – | – | – | – | – | 250 (≈ 82.8 µg/mL) | – | MIC95 [11]: 250 µM (≈ 82.8 µg/mL)
CCCCCCCCNc1cnc(C(N)=O)cn1 | > 100 µg/mL | inactive | inactive | inactive | 25 µM | inactive | 0.693 | 25 µM | inactive | inactive | > 100 µg/mL | inactive | inactive | inactive | inactive | inactive | inactive | inactive | – | inactive | selectivity ratio [12]: > 10; IC50 (HepG2): > 250 µM; Activity [13]: inactive; Activity (Candida albicans): inactive; Activity (Pseudomonas aeruginosa): inactive; Activity [11]: inactive
CC1(C)S[C@@H]2[C@H](NC(=O)Cc3ccccc3)C(=O)N2[C@H]1C(=O)O [PENICILLIN G] | – | – | – | – | – | – | – | – | – | – | – | – | – | – | – | – | – | – | 125 (≈ 41.8 µg/mL) | – | MIC95 [11]: 250 µM (≈ 83.6 µg/mL)
NC[C@@H]1O[C@H](O[C@H]2[C@@H](O)[C@H](O[C@@H]3[C@@H](O)[C@H](N)C[C@H](N)[C@H]3O[C@H]3O[C@H](CN)[C@@H](O)[C@H](O)[C@H]3N)O[C@@H]2CO)[C@H](N)[C@@H](O)[C@@H]1O [FRAMYCETIN] | – | – | – | – | – | – | – | – | – | – | – | – | – | – | – | – | – | – | 7.81 (≈ 4.8 µg/mL) | – | MIC95 [11]: 15.6 µM (≈ 9.6 µg/mL)
CCCCCCCNc1cnc(C(N)=O)cn1 | > 100 µg/mL | inactive | inactive | inactive | 53 µM | inactive | 0.4658 | 53 µM | inactive | inactive | > 100 µg/mL | inactive | inactive | inactive | inactive | inactive | inactive | inactive | – | inactive | selectivity ratio [12]: > 4.7; IC50 (HepG2): > 250 µM; Activity [13]: inactive; Activity (Candida albicans): inactive; Activity (Pseudomonas aeruginosa): inactive; Activity [11]: inactive
CCCCCCCCNc1cncc(C(N)=O)n1 | 100 µM | inactive | inactive | inactive | 6 µM | inactive | 0.6514 | 100 µM | inactive | inactive | 100 µM | inactive | inactive | inactive | inactive | inactive | inactive | inactive | – | inactive | selectivity ratio [12]: 25.8; IC50 (HepG2): 161 µM; Activity [13]: inactive; Activity (Candida albicans): inactive; Activity (Pseudomonas aeruginosa): inactive; Activity [11]: inactive
